How the values were obtained:
[1] = target: GABA-A receptor; anion channel; assay: Apparent affinity by displacement of preincubated [35S]TBPS from rat cortical homogenates at 2400 nM
In short: (§1)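 Cortical homogenate (twice-washed, 1:15) pretreated 1 h on ice with acylator (60 nM or 600–2400 nM) plus 200 mM NaCl. It was then washed five times by centrifugation in pH 7.4 phosphate/100 mM NaCl and resuspended chloride-free. Saturation binding used 2–5 nM [35S]TBPS with 0–160 nM unlabeled TBPS, 200 mM NaCl, 2 h at 25 °C. Nonspecific binding was defined by 20 µM picrotoxinin. Kd and Bmax came from Scatchard plots, mean of 3–5 experiments.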

[2] = target: T1, GABA-A receptor; anion channel (Rattus norvegicus) (UniProt O09028+P15431+P18506+P18508+P19969+P20236+P23574+P23576+P28471+P28473+P30191+P62813+P63079+P63138+Q91ZM7+Q9ES14); assay: Displacement of [35S]TBPS binding to rat cortical homogenates (control); in short: as §1
[3] = target: T1, GABA-A receptor; anion channel (Rattus norvegicus); assay: Displacement of [35S]TBPS binding to rat cortical homogenates at 1200 nM; in short: as §1
[4] = target: T1, GABA-A receptor; anion channel (Rattus norvegicus); assay: Displacement of [35S]TBPS binding to rat cortical homogenates at 1500 nM; in short: as §1
[5] = target: T1, GABA-A receptor; anion channel (Rattus norvegicus); assay: Displacement of [35S]TBPS binding to rat cortical homogenates at 2400 nM; in short: as §1
[6] = target: T1, GABA-A receptor; anion channel (Rattus norvegicus); assay: Displacement of [35S]TBPS binding to rat cortical homogenates at 600 nM; in short: as §1
[7] = target: GABA-A receptor; anion channel; assay: Inhibition of [35S]TBPS binding to rat cortical membranes; type: cell membranes, Membrane
In short: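 Coincubation: 5 nM [35S]TBPS and acylator (5–1000 nM or 50–10000 nM, depending on ligand) were added simultaneously to washed cortical homogenate. Incubation was in pH 7.4 potassium phosphate with 200 mM NaCl, 2 h at 25 °C. Binding was read by filtration and scintillation, with nonspecific binding defined by 20 µM picrotoxinin. Inhibition was taken as percent of control; N ≥ 3.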

[8] = target: GABA-A receptor; anion channel; assay: Inhibition of [35S]-TBPS binding to rat cortical membranes after 60 minute pre-incubation with radioligand; type: cell membranes, Membrane
In short: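 Washed cortical homogenate was incubated with 5 nM [35S]TBPS for 60 min before acylator was added, in pH 7.4 potassium phosphate with 200 mM NaCl at 25 °C. Bound radioligand was collected by GF/B filtration and counted by scintillation. Nonspecific binding was defined by 20 µM picrotoxinin. Inhibition was expressed as percent of control binding without acylator; N ≥ 1.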

[9] = target: GABA-A receptor; anion channel; assay: Apparent affinity by displacement of pre-incubated [35S]-TBPS from rat cortical homogenates (control); in short: as §1
[10] = target: GABA-A receptor; anion channel; assay: Apparent affinity by displacement of preincubated [35S]TBPS from rat cortical homogenates at 1200 nM; in short: as §1
[11] = target: GABA-A receptor; anion channel; assay: Apparent affinity by displacement of preincubated [35S]-TBPS from rat cortical homogenates at 1500 nM; in short: as §1
[12] = target: GABA-A receptor; anion channel; assay: Apparent affinity by displacement of pre-incubated [35S]-TBPS from rat cortical homogenates at 600 nM; in short: as §1
[13] = target: Gamma-aminobutyric acid receptor subunit gamma-1 (Rattus norvegicus) (UniProt P23574); assay: Displacement of [35S]TBPS binding to rat cortical homogenates at 60 nM; in short: as §1
[14] = target: Gamma-aminobutyric acid receptor subunit gamma-1 (Rattus norvegicus, UniProt P23574); assay: Apparent affinity by displacement of preincubated [35S]TBPS from rat cortical homogenates at 60 nM; in short: as §1
Sequence of Gamma-aminobutyric acid receptor subunit gamma-1 (P23574 whole entry): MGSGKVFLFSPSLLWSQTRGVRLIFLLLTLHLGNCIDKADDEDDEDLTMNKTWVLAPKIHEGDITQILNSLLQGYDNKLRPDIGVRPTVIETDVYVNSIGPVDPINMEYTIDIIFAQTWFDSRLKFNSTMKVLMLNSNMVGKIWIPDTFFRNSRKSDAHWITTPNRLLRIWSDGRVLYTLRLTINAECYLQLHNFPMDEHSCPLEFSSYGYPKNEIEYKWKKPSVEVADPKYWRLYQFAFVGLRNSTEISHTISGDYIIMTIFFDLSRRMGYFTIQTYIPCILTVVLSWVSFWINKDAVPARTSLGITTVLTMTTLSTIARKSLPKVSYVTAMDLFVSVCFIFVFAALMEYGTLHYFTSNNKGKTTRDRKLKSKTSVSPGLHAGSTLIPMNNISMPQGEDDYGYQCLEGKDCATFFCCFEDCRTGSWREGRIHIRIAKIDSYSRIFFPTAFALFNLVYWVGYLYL

Sequence of Gamma-aminobutyric acid receptor subunit gamma-1 (Rattus norvegicus) (P23574 whole entry): as above

Compound | Kd [1] | Bmax [2] | Bmax [3] | Bmax [4] | Bmax [5] | Bmax [6] | IC50 [7] | IC50 [8] | Kd [9] | Kd [10] | Kd [11] | Kd [12] | Bmax [13] | Kd [14]
CC(C)(C)C12COC(c3ccccc3N=C=S)(OC1)OC2 | 58 nM | 963 fM assay-1 | 817 fM assay-1 | 869 fM assay-1 | 1030 fM assay-1 | 915 fM assay-1 | 609 nM | 7500 nM | 46.7 nM | 50.7 nM | 56.3 nM | 57.3 nM |  | 
CC(C)(C)C12COC(c3ccc(N=C=S)cc3)(OC1)OC2 |  | 955 fM assay-1 |  |  |  |  | 62 nM | 90 nM | 47 nM |  |  |  | 644 fM assay-1 | 72.2 nM
CC(C)(C)C12COC(c3cccc(N=C=S)c3)(OC1)OC2 | 73.8 nM | 1080 fM assay-1 | 889 fM assay-1 | 928 fM assay-1 | 1010 fM assay-1 | 925 fM assay-1 | 570 nM | 5400 nM | 35.3 nM | 51.8 nM | 55.8 nM | 44.5 nM |  | 
